Experimental data as given in ChEMBL document CHEMBL4414562, “Discovery of the First in Vivo Active Inhibitors of the Soluble Epoxide Hydrolase Phosphatase Domain” (J Med Chem, 2019).
Calls of active or inactive are those of the source. The calls are words filed in the database; no cut-off is given here.

What was measured:
[1] = molecular target: Prostaglandin G/H synthase 1 (Homo sapiens, UniProt P23219); assay: Inhibition of COX1 in A23187-stimulated human platelets assessed as reduction in TXA2 production
Prostaglandin G/H synthase 1, sequence (P23219 whole entry): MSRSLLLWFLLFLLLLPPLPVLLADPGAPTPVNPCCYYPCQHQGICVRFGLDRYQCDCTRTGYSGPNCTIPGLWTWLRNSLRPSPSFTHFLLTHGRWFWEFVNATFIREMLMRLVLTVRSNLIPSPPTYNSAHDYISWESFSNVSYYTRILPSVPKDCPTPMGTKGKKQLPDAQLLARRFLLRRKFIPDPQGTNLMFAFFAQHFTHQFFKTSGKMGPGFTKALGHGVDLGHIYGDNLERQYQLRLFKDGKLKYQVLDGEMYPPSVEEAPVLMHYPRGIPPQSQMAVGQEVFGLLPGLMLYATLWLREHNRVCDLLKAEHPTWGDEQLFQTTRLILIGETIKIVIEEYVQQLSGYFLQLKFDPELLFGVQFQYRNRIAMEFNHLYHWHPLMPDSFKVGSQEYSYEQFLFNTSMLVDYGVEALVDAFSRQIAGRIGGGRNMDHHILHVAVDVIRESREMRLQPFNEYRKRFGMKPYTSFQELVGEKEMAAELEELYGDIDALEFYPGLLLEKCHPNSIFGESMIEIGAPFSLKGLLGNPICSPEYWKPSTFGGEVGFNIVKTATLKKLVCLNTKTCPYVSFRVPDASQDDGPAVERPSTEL
Procedure, shortened: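 Washed human platelets preincubated with increasing compound concentrations, then challenged with calcium ionophore A23187. TXB2 (stable TXA2 metabolite) in supernatant quantified by LC−MS/MS with TXB2-d4 internal standard.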

[2] = molecular target: T1, Bifunctional epoxide hydrolase 2 (Homo sapiens, UniProt P34913); assay: Inhibition of hexa-His-tagged human soluble epoxide hydrolase C-terminal hydrolase domain expressed in Escherichia coli BL21(DE3) pre-incubated for 30 mins before PHOME substrate addition by fluorescence based assay
T1 sequence (P34913 whole entry): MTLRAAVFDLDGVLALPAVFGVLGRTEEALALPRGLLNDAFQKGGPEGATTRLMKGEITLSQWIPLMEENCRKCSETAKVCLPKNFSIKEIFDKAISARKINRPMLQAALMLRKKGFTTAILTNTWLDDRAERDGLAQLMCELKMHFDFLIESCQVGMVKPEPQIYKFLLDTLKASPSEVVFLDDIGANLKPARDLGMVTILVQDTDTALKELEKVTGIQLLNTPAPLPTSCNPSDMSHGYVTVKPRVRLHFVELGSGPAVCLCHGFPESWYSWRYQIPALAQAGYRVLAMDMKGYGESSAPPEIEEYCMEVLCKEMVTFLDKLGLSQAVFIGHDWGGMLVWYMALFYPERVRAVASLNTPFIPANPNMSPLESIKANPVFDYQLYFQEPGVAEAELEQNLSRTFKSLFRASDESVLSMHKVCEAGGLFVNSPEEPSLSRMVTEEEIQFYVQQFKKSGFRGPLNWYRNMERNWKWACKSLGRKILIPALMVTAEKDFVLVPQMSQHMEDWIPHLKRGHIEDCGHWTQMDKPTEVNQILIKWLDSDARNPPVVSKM

[3] = molecular target: T2, Bifunctional epoxide hydrolase 2 (Homo sapiens) (UniProt P34913); assay: Induction of stabilization of hexa-His-tagged human soluble epoxide hydrolase C-terminal hydrolase domain expressed in Escherichia coli BL21(DE3) at 50 uM by differential scanning fluorimetry
T2 sequence (whole entry): T1 sequence (P34913 whole entry)

[4] = molecular target: T1, Bifunctional epoxide hydrolase 2; assay: Competitive inhibition of full length human soluble epoxide hydrolase pre-incubated for 30 mins before DiFMUP substrate addition by fluorescence based assay
Rattus norvegicus [5] = assay: Inhibition of sEH-H in Sprague-Dawley rat assessed as effect on ratio of 19,20-EpDPA […] in plasma at 30 mg/kg, po after 8 hrs by LC-MS/MS analysis; assay type: functional, organism-based
Procedure, shortened: (§1)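 Male Sprague-Dawley rats given a single oral dose of 30 mg/kg or vehicle (n = 3 per group). Plasma collected 8 h later. Epoxy fatty acid/diol ratios and LPA/corresponding MAG ratios quantified by LC−MS/MS.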

[6] = Cmax in Sprague-Dawley rat at 30 mg/kg, po monitored over 8 hrs by LC-MS analysis; assay type: ADME, organism-based; set-up: dose 30 mg/kg, route oral; conditions: in vivo
Procedure, shortened: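 Male Sprague-Dawley rats (n = 3) given a single oral dose of 30 mg/kg. Plasma compound concentration followed over 8 h. Cmax and half-life derived from the plasma concentration–time profile.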

Rattus norvegicus [7] = assay: Inhibition of sEH-P in Sprague-Dawley rat assessed as effect on ratio of sn1-20:4 LPA to corresponding monoacylglycerol species in plasma at 30 mg/kg, po after 8 hrs by LC-MS/MS analysis; assay type: functional, organism-based; procedure, shortened: as §1
Rattus norvegicus [8] = assay: Inhibition of sEH-H in Sprague-Dawley rat assessed as effect on ratio of 14,15-EET to 14,15-DHET in plasma at 30 mg/kg, po after 8 hrs by LC-MS/MS analysis; assay type: functional, organism-based; procedure, shortened: as §1
[9] = Binding affinity to hexa-His-tagged human soluble epoxide hydrolase N-terminal phosphatase domain expressed in Escherichia coli BL21(DE3) by ITC assay
Procedure, shortened: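 Inverse-mode ITC with 185 μM freshly prepared sEH-P in the syringe and inhibitor in the cell. Both in 50 mM acetate, 10 mM MgCl2, 5% glycerol, pH 5.75 with 2% DMSO. Run at 25 °C, 350 rpm stirring, 20−25 injections of 8−10 μL, 200 s spacing. Inhibitor concentration chosen to optimize curve shape. Heats fitted to a single-site model.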

[10] = molecular target: T1, Bifunctional epoxide hydrolase 2; assay: Inhibition of phosphatase activity of full length human soluble epoxide hydrolase pre-incubated for 30 mins before FDP substrate addition by fluorescence based assay
[11] = molecular target: T1, Bifunctional epoxide hydrolase 2; assay: Inhibition of hydrolase activity of full length human soluble epoxide hydrolase pre-incubated for 30 mins before PHOME substrate addition by fluorescence based assay
Procedure, shortened: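 Hydrolase assay with 0.1 μM full-length enzyme in Bis-Tris pH 7 containing 0.1 mg/mL BSA and 0.01% Triton X-100. Reaction started with PHOME (50 μM final). Triplicates.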

## O=C(O)CCCc1nc(-c2ccc(Cl)c(Cl)c2)c(-c2ccccc2)o1
[1]
  IC50: 1.2 µM
[2]
  IC50: 12 µM
[3]
  Activity: inactive
[4]
  Ki: 4.8 µM
Rattus norvegicus [5]
  inhibition: inactive
[6]
  Cmax: 128 µM
Rattus norvegicus [7]
  inhibition: Active
Homo sapiens
  ΔTm: 6.6 °C
Rattus norvegicus [8]
  inhibition: inactive
[9]
  Kd: 0.3 µM

## O=C(O)CCc1nc(-c2ccccc2)c(-c2ccccc2)o1 [OXAPROZIN]
[10]
  IC50: 70 µM
[11]
  IC50: > 300 µM
